We go through nine molecules from ChEMBL document CHEMBL1165995, “Anti-ischemia steroidal saponins from the seeds of Allium fistulosum” (2010).

Holding throughout (type): functional
Common to all, as to conditions: Homo sapiens, read-out: Activity

Test [1] has as its system HUVEC. Kind of test: Antiischemic activity against hypoxia/reoxygenation-induced cell injury in HUVEC assessed as cell viability at 100 uM by MTT assay. Put shortly:
(§1)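 HUVEC given hypoxia/reoxygenation (H/R) injury and treated with saponin at one of six dose groups (0.5, 1, 5, 10, 50, 100 µM). Viability was read by MTT assay, with untreated control cells and H/R-only cells as references. Values are mean ± SEM of three independent experiments, and significance was tested against the H/R group.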
Background: Tetrazolium assays rely on reduction of a dye to a coloured formazan, in cell work by metabolically active cells.

Test [2] concerns HUVEC. As to the kind of experiment: Antiischemic activity against hypoxia/reoxygenation-induced cell injury in HUVEC assessed as cell viability at 5 uM by MTT assay. The gist of the method: as §1
The test system of test [3] is HUVEC. As to the kind of experiment: Antiischemic activity against hypoxia/reoxygenation-induced cell injury in HUVEC assessed as cell viability at 50 uM by MTT assay. Put shortly: as §1
Test [4] relates to HUVEC. Kind of test: Antiischemic activity against hypoxia/reoxygenation-induced cell injury in HUVEC assessed as cell viability at 1 uM by MTT assay. The gist of the method:
as §1

Test [5] has as its system HUVEC. As to the kind of experiment: Antiischemic activity against hypoxia/reoxygenation-induced cell injury in HUVEC assessed as cell viability at 10 uM by MTT assay. The gist of the method: as §1
Test [6] relates to HUVEC. As to the kind of experiment: Antiischemic activity against hypoxia/reoxygenation-induced cell injury in HUVEC assessed as cell viability at 0.5 uM by MTT assay. Put shortly:
as §1

Take `C[C@@H](CC[C@@]1(O)O[C@H]2C[C@H]3[C@@H]4CC=C5C[C@@H](O[C@@H]6O[C@H](CO)[C@@H](O)[C@H](O[C@@H]7O[C@H](CO)[C@@H](O)[C@H](O)[C@H]7O)[C@H]6O[C@@H]6O[C@@H](C)[C@H](O)[C@@H](O)[C@H]6O)CC[C@]5(C)[C@H]4CC[C@]3(C)[C@H]2[C@@H]1C)CO[C@@H]1O[C@H](CO)[C@@H](O)[C@H](O)[C@H]1O` [PROTOGRACILLIN]: the viability at 100 µM with HUVEC [1] is 68%. In the test with HUVEC [2], the viability at 5 µM is 75.2%. The viability at 50 µM in the test with HUVEC [3] was 78.2%. Further, in the test with HUVEC [4], the viability at 1 µM is 69.5%. Further, the viability at 10 µM in the test on HUVEC [5] worked out at 77.9%. Moreover, the viability at 0.5 µM in the test with HUVEC [6] was found to be 60.9%.

`C[C@@H](CC[C@@]1(O)O[C@H]2C[C@H]3[C@@H]4CC=C5C[C@@H](O[C@@H]6O[C@H](CO)[C@@H](O)[C@H](O)[C@H]6O[C@@H]6O[C@H](CO)[C@@H](O)[C@H](O)[C@H]6O[C@@H]6O[C@H](CO)[C@@H](O)[C@H](O)[C@H]6O)[C@H](O)C[C@]5(C)[C@H]4CC[C@]3(C)[C@H]2[C@@H]1C)CO[C@@H]1O[C@H](CO)[C@@H](O)[C@H](O)[C@H]1O` [FISTULOSAPONIN F]: the viability at 100 µM in the test with HUVEC [1] amounted to 71.2%. In the test with HUVEC [2], the viability at 5 µM was 74.1%. Besides, in the test on HUVEC [3], the viability at 50 µM turned out to be 77.4%. For the same molecule, the viability at 1 µM with HUVEC [4] was found to be 68.3%. In addition, in the test on HUVEC [5], the viability at 10 µM came to 75.5%. For the same molecule, the viability at 0.5 µM with HUVEC [6] amounted to 62.3%.

In the case of `C[C@@H](CC[C@@]1(O)O[C@H]2C[C@H]3[C@@H]4CC=C5C[C@@H](O[C@@H]6O[C@H](CO)[C@@H](O[C@@H]7O[C@@H](C)[C@H](O[C@@H]8O[C@@H](C)[C@H](O)[C@@H](O)[C@H]8O)[C@@H](O)[C@H]7O)[C@H](O)[C@H]6O[C@@H]6O[C@@H](C)[C@H](O)[C@@H](O)[C@H]6O)CC[C@]5(C)[C@H]4CC[C@]3(C)[C@H]2[C@@H]1C)CO[C@@H]1O[C@H](CO)[C@@H](O)[C@H](O)[C@H]1O`, in the test with HUVEC [1], the viability at 100 µM was 62.8%. In addition, the viability at 5 µM in the test on HUVEC [2] amounted to 69.5%. Besides, the viability at 50 µM with HUVEC [3] worked out at 73.6%. Also, in the test with HUVEC [4], the viability at 1 µM was 65.2%. The viability at 10 µM in the test with HUVEC [5] came to 73.3%. Besides, the viability at 0.5 µM with HUVEC [6] was determined as 64%.

On to `CC1=C(CC[C@H](C)CO[C@@H]2O[C@H](CO)[C@@H](O)[C@H](O)[C@H]2O)O[C@H]2C[C@H]3[C@@H]4CC=C5C[C@@H](O[C@@H]6O[C@H](CO)[C@@H](O)[C@H](O)[C@H]6O[C@@H]6O[C@H](CO)[C@@H](O)[C@H](O)[C@H]6O[C@@H]6O[C@H](CO)[C@@H](O)[C@H](O)[C@H]6O)[C@H](O)C[C@]5(C)[C@H]4CC[C@]3(C)[C@@H]12` [FISTULOSAPONIN E], for which, in the test with HUVEC [1], the viability at 100 µM amounted to 68%. Besides, the viability at 5 µM in the test on HUVEC [2] amounted to 70.2%. Further, in the test on HUVEC [3], the viability at 50 µM was determined as 75.4%. In the test on HUVEC [4], the viability at 1 µM was 64.3%. Moreover, the viability at 10 µM in the test on HUVEC [5] turned out to be 77.9%. The viability at 0.5 µM in the test with HUVEC [6] amounted to 60.9%.

As to `C[C@@H](CC[C@@]1(O)O[C@H]2C[C@H]3[C@@H]4CC=C5C[C@@H](O[C@@H]6O[C@H](CO)[C@@H](O)[C@H](O)[C@H]6O[C@@H]6O[C@H](CO)[C@@H](O)[C@H](O)[C@H]6O[C@@H]6O[C@H](CO)[C@@H](O)[C@H](O)[C@H]6O)C(=O)C[C@]5(C)[C@H]4CC[C@]3(C)[C@H]2[C@@H]1C)CO[C@@H]1O[C@H](CO)[C@@H](O)[C@H](O)[C@H]1O` [FISTULOSAPONIN D], in the test on HUVEC [1], the viability at 100 µM was determined as 75.6%. The viability at 5 µM with HUVEC [2] stood at 78.2%. Besides, the viability at 50 µM in the test with HUVEC [3] was 82.4%. For the same molecule, the viability at 1 µM in the test with HUVEC [4] stood at 72.6%. In addition, the viability at 10 µM in the test with HUVEC [5] is 79.8%. In the test with HUVEC [6], the viability at 0.5 µM came to 68.9%.

`C[C@@H](CC[C@@]1(O)O[C@H]2C[C@H]3[C@@H]4CC=C5C[C@@H](O[C@@H]6O[C@H](CO)[C@@H](O)[C@H](O)[C@H]6O[C@@H]6O[C@@H](C)[C@H](O[C@@H]7O[C@@H](C)[C@H](O)[C@@H](O)[C@H]7O)[C@@H](O)[C@H]6O)C(=O)C[C@]5(C)[C@H]4CC[C@]3(C)[C@H]2[C@@H]1C)CO[C@@H]1O[C@H](CO)[C@@H](O)[C@H](O)[C@H]1O` [FISTULOSAPONIN C]: in the test on HUVEC [1], the viability at 100 µM is 69.5%. Besides, the viability at 5 µM in the test with HUVEC [2] was 79.7%. Also, the viability at 50 µM in the test with HUVEC [3] came to 84.6%. For the same molecule, the viability at 1 µM in the test with HUVEC [4] is 74.8%. Further, the viability at 10 µM in the test on HUVEC [5] was 81.2%. For the same molecule, the viability at 0.5 µM in the test with HUVEC [6] stood at 71.7%.

For the molecule `C[C@@H](CC[C@@]1(O)O[C@H]2C[C@H]3[C@@H]4CC=C5C[C@@H](O[C@@H]6O[C@H](CO)[C@@H](O[C@@H]7O[C@@H](C)[C@H](O)[C@@H](O)[C@H]7O)[C@H](O)[C@H]6O[C@@H]6O[C@@H](C)[C@H](O)[C@@H](O)[C@H]6O)C(=O)C[C@]5(C)[C@H]4CC[C@]3(C)[C@H]2[C@@H]1C)CO[C@@H]1O[C@H](CO)[C@@H](O)[C@H](O)[C@H]1O` [FISTULOSAPONIN B], the viability at 100 µM in the test on HUVEC [1] came to 74.8%. In addition, in the test with HUVEC [2], the viability at 5 µM was 77.2%. For the same molecule, the viability at 50 µM in the test with HUVEC [3] is 82.1%. In addition, the viability at 1 µM in the test with HUVEC [4] turned out to be 71.8%. The viability at 10 µM with HUVEC [5] worked out at 79.4%. The viability at 0.5 µM in the test with HUVEC [6] turned out to be 65.7%.

Turning to `CC1=C(CC[C@H](C)CO[C@@H]2O[C@H](CO)[C@@H](O)[C@H](O)[C@H]2O)O[C@H]2C[C@H]3[C@@H]4CC=C5C[C@@H](O[C@@H]6O[C@H](CO)[C@@H](O[C@@H]7O[C@@H](C)[C@H](O)[C@@H](O)[C@H]7O)[C@H](O)[C@H]6O[C@@H]6O[C@@H](C)[C@H](O)[C@@H](O)[C@H]6O)C(=O)C[C@]5(C)[C@H]4CC[C@]3(C)[C@@H]12` [FISTULOSAPONIN A], the viability at 100 µM with HUVEC [1] is 78.2%. Further, the viability at 5 µM in the test with HUVEC [2] is 80.1%. Also, the viability at 50 µM in the test on HUVEC [3] worked out at 86.3%. Moreover, the viability at 1 µM in the test with HUVEC [4] worked out at 76.3%. Further, the viability at 10 µM in the test on HUVEC [5] is 82.7%. The viability at 0.5 µM in the test with HUVEC [6] came out at 59.5%.

For `C[C@@H](CC[C@@]1(O)O[C@H]2C[C@H]3[C@@H]4CC=C5C[C@@H](O[C@@H]6O[C@H](CO)[C@@H](O[C@@H]7O[C@@H](C)[C@H](O)[C@@H](O)[C@H]7O)[C@H](O)[C@H]6O[C@@H]6O[C@@H](C)[C@H](O)[C@@H](O)[C@H]6O)CC[C@]5(C)[C@H]4CC[C@]3(C)[C@H]2[C@@H]1C)CO[C@@H]1O[C@H](CO)[C@@H](O)[C@H](O)[C@H]1O`, the viability at 100 µM in the test with HUVEC [1] came to 68.6%. The viability at 5 µM in the test with HUVEC [2] was 69.4%. For the same molecule, in the test with HUVEC [3], the viability at 50 µM stood at 74.3%. For the same molecule, the viability at 1 µM with HUVEC [4] is 63.5%. Further, the viability at 10 µM in the test with HUVEC [5] amounted to 72.1%. Moreover, in the test on HUVEC [6], the viability at 0.5 µM was 60.7%.
